TDP2 inh: blocks human TDP2 phosphodiesterase activity | AID 720702 | 370,000 compounds, 0.34% hits | inhibition, % at 12.8 µM | recombinant TDP2, T5PNP hydrolysis, p-nitrophenol absorbance 415 nm;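 active = inhibition above the mean of all tested compounds plus 3 SD, set per campaign, cut at about 25% in these data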
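Material: recombinant human TDP2; quantity: TDP2 enzyme at 120 nM final; medium: Tris-HCl pH 7.5 with MgCl2; compound: single concentration, 12.8 µM nominal, with 1% DMSO; incubation: 2 h enzyme incubation at 37 °C; signal: epi absorbance; measure: percent inhibition; benchmarks: high control without enzyme, low control DMSO plus TDP2; repeats: singlicate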
LEDGF integ inh: blocks HIV-1 LEDGF/p75-dependent DNA integration | TR-FRET IN-LEDGF/p75 DNA integration, Eu/Cy5 | inhibition, % at 3.7 µM | 370,000 compounds, 0.64% hits;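 active = inhibition above the screen-wide mean plus 3 SD, cut at about 13% in these data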;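 also: signal is the Cy5 over europium emission ratio at 671 and 618 nm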
ARFGAP1 inh: inhibits rat ARF GTPase activating protein 1; inhibition, % at 16.5 µM; AID 651572; Arfgap1-stimulated ARF1 GTP hydrolysis, GDP FP detection; Q62848; 360,000 compounds, 0.26% hits;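 active = inhibition above a per-plate limit, mean inhibition of low control wells plus 3 SD, cut at about 25% in these data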
Target sequence (Q62848 1-136 limits assumed): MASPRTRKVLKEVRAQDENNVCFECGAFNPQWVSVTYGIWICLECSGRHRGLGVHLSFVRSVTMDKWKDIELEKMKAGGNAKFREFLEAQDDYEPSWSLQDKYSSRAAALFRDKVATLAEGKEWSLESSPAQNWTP
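Assay system: purified rat His6-Arfgap1 residues 1-136 (GAP domain); Reagent: human Δ17 ARF1 bound to GTP; Dosing: 16.5 µM single point, 1.26% DMSO; Times: GTP hydrolysis reaction 2 h at 25 °C; Signal: FP, GDP Alexa 633 tracer displaced from anti-GDP antibody, 620/688 nm; Measure: % inhibition from polarization.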
MBD2 DNA inh: inhibitors of human MBD2 binding to methylated oligonucleotide. TR-FRET. inhibition, % at 4.4 µM. 370,000 compounds, 0.31% hits. AID 686964; in the data active = inhibition above about 13%
Target sequence (Q9UBB5 whole entry, looked up): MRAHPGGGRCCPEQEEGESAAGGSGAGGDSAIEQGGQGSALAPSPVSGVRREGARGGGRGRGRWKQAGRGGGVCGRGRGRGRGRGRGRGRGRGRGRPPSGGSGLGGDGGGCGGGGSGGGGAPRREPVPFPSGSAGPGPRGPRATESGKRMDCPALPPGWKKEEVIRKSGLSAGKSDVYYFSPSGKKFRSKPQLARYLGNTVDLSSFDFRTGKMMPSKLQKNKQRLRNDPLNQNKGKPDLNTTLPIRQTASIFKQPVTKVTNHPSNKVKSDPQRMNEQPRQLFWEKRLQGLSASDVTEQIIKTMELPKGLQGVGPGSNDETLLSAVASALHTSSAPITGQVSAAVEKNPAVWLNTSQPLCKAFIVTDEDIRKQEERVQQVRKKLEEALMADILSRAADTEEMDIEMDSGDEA
UHRF1 binding: UHRF1 methyl-DNA binding inhibition. Q96T88. UHRF1 binding to methylated oligo, TR-FRET. inhibition, % at 4.4 µM. 370,000 compounds, 0.75% hits. AID 687016; in the data active = inhibition above about 21%;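 also: UHRF1 SRA domain binding a hemimethylated CpG hairpin DNA probe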
ASAP1 GAP inh: blocks human ASAP1-stimulated Arf1 GTP hydrolysis; AID 624377; Q9ULH1; 360,000 compounds, 0.19% hits; inhibition, % at 16.5 µM; GDP FP detection; in the data active = inhibition above about 25%
IN multimer act: HIV-1 integrase multimerization activation, counter-screen; 2,000 compounds, 17% hits; shares compounds with LEDGF integ inh; TR-FRET HIV-1 integrase multimerization, biochemical; activation, % at 7.7 µM; in the data active = activation above about 8.9%
TR-FRET interf: optically interferes with TR-FRET readout in LEDGF counter-screen; TR-FRET optical interference counterscreen, HIV-1 IN multimerization; AID 1053135; 2,000 tested, under 10 active; shares compounds with LEDGF integ inh; inhibition, % at 7.7 µM;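 active = inhibition above the mean over all tested compounds plus 3 SD, which no compound reached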
IN-LEDGF confirm: LEDGF/p75-dependent HIV-1 integration inhibition, confirmation | AID 1053136 | 2,000 compounds, 36% hits | shares compounds with LEDGF integ inh | TR-FRET LEDGF/p75-dependent HIV-1 integration, biochemical | inhibition, % at 3.7 µM; in the data active = inhibition above about 14%
Large screens that a line does not name were inactive (follow-up assays come after a bar, where shown). Hits are enriched below; roughly 2% of the tested compounds scored in any of these assays.

C=CCN=c1scc(-c2ccco2)n1/N=C/c1ccc(O)c(O)c1O	LEDGF integ inh 43 | IN multimer act inactive | TR-FRET interf inactive | IN-LEDGF confirm 30
COc1ccc(CNc2ccccc2)cc1Br	LEDGF integ inh 22 | IN multimer act inactive | TR-FRET interf inactive | IN-LEDGF confirm inactive
CCOc1ccc(C(=O)C[n+]2ccccc2C)cc1	LEDGF integ inh 14 | IN multimer act inactive | TR-FRET interf inactive | IN-LEDGF confirm inactive
NC(=O)C1=CN([C@@H]2O[C@H](COP(=O)(O)OP(=O)(O)OC[C@H]3O[C@@H](n4cnc5c(N)ncnc54)[C@H](O)[C@@H]3O)[C@@H](O)[C@H]2O)C=CC1	none (no result: ARFGAP1 inh, ASAP1 GAP inh)
COC(=O)c1cc(-c2ccccc2OC)c(=O)n2c1CCC2	none (no result: ARFGAP1 inh, ASAP1 GAP inh)
CC1C(=O)N(Cc2cn(Cc3ccco3)nn2)CCS(=O)(=O)N1Cc1ccc(-c2cccnc2)cc1 (centres undefined)	LEDGF integ inh 17 | IN multimer act inactive | TR-FRET interf inactive | IN-LEDGF confirm inactive
O=C(c1cn(-c2ccccc2)nc1-c1ccncc1)n1nnc2ccccc21	LEDGF integ inh 16 | IN multimer act inactive | TR-FRET interf inactive | IN-LEDGF confirm inactive
Nc1c(Br)cc2c(c1Br)C(O)c1ccccc1-2 (centres undefined)	LEDGF integ inh 25.9 | IN multimer act inactive | TR-FRET interf inactive | IN-LEDGF confirm inactive
O=C(c1ccc2nc(-c3ccco3)c(-c3ccco3)nc2c1)N1CCN(c2ccccc2)CC1	LEDGF integ inh 38.9 | IN multimer act inactive | TR-FRET interf inactive | IN-LEDGF confirm 13.9
COC(=O)C1=C(C)NC(=S)NC1c1ccc(-c2cccc(Cl)c2)o1 (centres undefined)	none
CCOC(=O)C1(Cc2ccccc2)CCN(Cc2ccnc3ccccc23)CC1	none (no result: ARFGAP1 inh, ASAP1 GAP inh)
O=C(c1ccccc1)C1CCN(c2ncnc3sccc23)CC1	none (no result: ARFGAP1 inh, ASAP1 GAP inh)
c1cc2c(cc1CNc1ccc(N3CCOCC3)cc1)OCO2	LEDGF integ inh 15.7 | IN multimer act inactive | TR-FRET interf inactive | IN-LEDGF confirm inactive
CC(=O)N1CCc2cc3nc(C)cc(C)c3cc21	LEDGF integ inh 52.0 | IN multimer act inactive | TR-FRET interf inactive | IN-LEDGF confirm inactive
O=C1NC(=S)SC1=Cc1ccccc1Cl	none
O=C(CCN1CCCCC1)NNC(=O)C12CC3CC(CC(C3)C1)C2	LEDGF integ inh 89 | IN multimer act inactive | TR-FRET interf inactive | IN-LEDGF confirm inactive
O=C(Nc1nc(-c2ccccc2)c(-c2ccccc2)o1)c1ccc(F)cc1	LEDGF integ inh 26 | IN multimer act inactive | TR-FRET interf inactive | IN-LEDGF confirm 18
NC1=NC(=O)/C(=C\c2ccc(O)c([N+](=O)[O-])c2)S1	none
CC1(C)S[C@@H]2[C@H](NC(=O)[C@H](N)c3ccc(O)cc3)C(=O)N2[C@H]1C(=O)O	LEDGF integ inh 15.2 | IN multimer act inactive | TR-FRET interf inactive | IN-LEDGF confirm 42.7
CNc1ncnc2c1ncn2[C@H]1CN(Cc2ccc(-c3ccccc3)cc2)C[C@@H](CO)O1	none
CCOc1ccc(N2CSC3=C(C#N)C(c4ccco4)CC(=O)N3C2)cc1 (centres undefined)	TDP2 inh 33.5, LEDGF integ inh 46.9, MBD2 DNA inh 28.7, UHRF1 binding 67.0 | IN multimer act 15.0 | TR-FRET interf inactive | IN-LEDGF confirm 40.5
O=S(=O)(O)c1ccc(O)c2cc(Nc3ccccc3)ccc12	LEDGF integ inh 86.6, MBD2 DNA inh 69.7, UHRF1 binding 91.9 | IN multimer act 66.5 | TR-FRET interf inactive | IN-LEDGF confirm 77.3
CC(C)(C)C(=O)COC(=O)c1cc2ccccc2cc1O	none
COC(=O)CN1C(=O)[C@H]2[C@@H](/C=C/c3ccccc3)N3C(=O)CN(Cc4ccccc4)C(=O)[C@@]3(C)[C@H]2C1=O	LEDGF integ inh 81.2 | IN multimer act inactive | TR-FRET interf inactive | IN-LEDGF confirm inactive
Cc1cccc(C(=O)Nc2cccc3cccnc23)c1	none
C[C@@H]1OC(C2CCCCC2)N(C)[C@H]2C[C@H]3c4[nH]c5cccc(-c6ccccc6)c5c4CCN3C[C@@H]12 (some centres undefined)	none (no result: ARFGAP1 inh, ASAP1 GAP inh)
COCCCN1C(=O)C(=O)/C(=C(/O)c2ccccc2)C1c1ccc2c(c1)OCO2 (centres undefined)	LEDGF integ inh 30.1 | IN multimer act inactive | TR-FRET interf inactive | IN-LEDGF confirm inactive
Cc1ccc2c(c1)N(CCCC(=O)N(C)Cc1ccccc1Cl)C(=O)CO2	none (no result: ARFGAP1 inh, ASAP1 GAP inh)
O=C(O)C(C(=O)/C=C/c1ccco1)=C1SCCS1	LEDGF integ inh 18 | IN multimer act inactive | TR-FRET interf inactive | IN-LEDGF confirm 33
CC(=O)c1cc(-c2ccc(Oc3ccccc3)cc2)c(=O)n2c1CCC2	none (no result: ARFGAP1 inh, ASAP1 GAP inh)
COC(=O)[C@H]1C[C@@]2(N3CCCC3)c3ccccc3N[C@H]2N1S(=O)(=O)c1ccc([N+](=O)[O-])cc1	none (no result: ARFGAP1 inh, ASAP1 GAP inh)
Cc1cc(/C=C\c2nc(O)c([N+](=O)[O-])c(=O)[nH]2)c(C)n1-c1ccccc1	LEDGF integ inh 29 | IN multimer act inactive | TR-FRET interf inactive | IN-LEDGF confirm inactive
COC(=O)[C@]12C[C@H](CC(=O)NCCCN3CCCC3=O)C(=O)N(Cc3ccco3)C1=C[C@H](C(C)(C)C)O[C@@H]2C	none (no result: ARFGAP1 inh, ASAP1 GAP inh)
CCN(CCn1cccn1)Cc1c(C(=O)N2CCCCCCC2)nc2ccc(Cl)cn12	LEDGF integ inh 27 | IN multimer act inactive | TR-FRET interf inactive | IN-LEDGF confirm inactive
O=C(Nc1ccccc1-c1ccccc1)c1cccc(C(F)(F)F)c1	none
Cc1ccc(S(=O)(=O)Oc2ccccc2N2C(=O)C3C4CCC(C4)C3C2=O)cc1 (centres undefined)	none
O=C(NC(=S)Nc1cccc([N+](=O)[O-])c1)C1CCCC1	LEDGF integ inh 88 | IN multimer act inactive | TR-FRET interf inactive | IN-LEDGF confirm inactive
COCCNc1ncnc2c1ncn2[C@H]1CN(Cc2cccs2)C[C@@H](CO)O1	none
CC(=O)Nc1ccc(-c2ccnc3c2CC(C(=O)Nc2cccc(N(C)C)c2)O3)cc1 (centres undefined)	LEDGF integ inh 24 | IN multimer act inactive | TR-FRET interf inactive | IN-LEDGF confirm inactive
COc1ccc2c(c1)CN1C(=O)N(CCc3ccccc3)S(=O)(=O)CC21 (centres undefined)	none (no result: ARFGAP1 inh, ASAP1 GAP inh)
CN(CC(=O)Nc1cc([N+](=O)[O-])ccc1Cl)Cc1ccc(Br)cc1	LEDGF integ inh 14 | IN multimer act inactive | TR-FRET interf inactive | IN-LEDGF confirm inactive
CCc1csc(N2[C@H](CN(CCOC)S(=O)(=O)c3ccccc3[N+](=O)[O-])[C@H](c3ccccc3)[C@@H]2CO)n1	none (no result: ARFGAP1 inh, ASAP1 GAP inh)
O=C1C2C3C=CC(C3)C2C(=O)N1c1ccccc1OS(=O)(=O)c1ccccc1 (centres undefined)	LEDGF integ inh 21.4 | IN multimer act inactive | TR-FRET interf inactive | IN-LEDGF confirm inactive
COc1ccc(C=C2C(=O)OC(C)(C)OC2=O)cc1OC	none
